# Source: PubChem BioAssay (several laboratories)
# RAM network inh: inhibitors of the yeast RAM network, primary screen, dse1pr::URA3 reporter, 5-FOA selection. hit rate 1.8% among 190,000. S. cerevisiae dse1pr::URA3 reporter, 5-FOA growth OD615, 2 d; analog-sensitive cbk1-as2 kinase mutant strain. inhibition, % at 50 µM;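 active means inhibition above a set limit, 3 SD over mean compound inhibition, cut at about 8.4% in these data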;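 further: 0% = DMSO-only wells with no growth and 100% = 10 µM 1-NA-PP1 full growth; inhibition rescues growth on 5-FOA so higher OD means more RAM inhibition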
# Yeast lifespan up: compounds extending yeast replicative lifespan, primary screen, S. cerevisiae, OD615 | inhibition of the nicotinamide effect, % at 10 µM | S. cerevisiae growth with nicotinamide; deaD strain in restrictive glucose medium | hit rate 0.68% among 130,000;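 active means inhibition above a set limit, placed 3 SD over the median of all compounds, cut at about 26% in these data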;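 further: 0% = nicotinamide-treated wells and 100% = cells grown without nicotinamide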
#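 Assay system: engineered S. cerevisiae DeaD replicative-lifespan strain, galactose-grown log-phase cells; Buffer or medium: CSMM-D glucose medium, restrictive; Probe or stimulus: nicotinamide 1.5 mM; Compound: single dose 10 µM compound, 0.25% DMSO; Schedule: 4 h preincubation then 48 h treatment at 30 °C; Technique: OD615 measurement.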
# BB579 growth dn: growth inhibitors of yeast BB579 in restrictive medium, primary screen, yeast lifespan-shortening project, S. cerevisiae. OD615, 48 h. inhibition, % at 10 µM. hit rate 0.51% among 140,000. AID 804, 2007;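 active means inhibition above a set limit, 3 SD over the mean compound inhibition, cut at about 44% in these data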
#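 Test system: DeaD yeast strain BB579 / Buffer or medium: restrictive glucose-based CSMM-D medium / Doses: single 10 µM dose / Schedule: 4 h cell preincubation, 48 h compound exposure, 30 °C humidified / Technique: culture absorbance at 615 nm / Controls: amphotericin B positive control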
# Ins promoter up: insulin promoter activators in MIN6 cells, imaging, high-content screening, mouse beta cells. MIN6 insulin promoter-GFP reporter; hits give high values. z-score at 5 µM. hit rate 0.3% among 190,000;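 active means z-score above 3 at 5 µM with at least 500 cells counted in the well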
# INS promoter inh: inhibitors of insulin promoter-driven GFP, primary screen, imaging, TRM-6 cells, eGFP reporter, cell count | reporter expression induced with tamoxifen | inhibition, % at 2 µM | hit rate 0.9% among 130,000 | AID 1273, 2008;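 active means inhibition above the mean plus 3 SD, with well images judged a real hit on visual review, cut at about 60% in these data, passing the limit was not always enough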
# RAM 5-FOA: 5-FOA growth of efflux-deficient control yeast, dose response, counter-screen for RAM network inhibitor project, S. cerevisiae, OD615; max inhibition, %; S. cerevisiae efflux-deficient reporter strain, 5-FOA growth OD615, 2 days; AID 1305, 2008; 1,200 tested, under 10 active; shares compounds with RAM network inh; call rule not given here;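 further: plate controls were vehicle for no effect and reference inhibitor for full effect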
# * = called active by the depositor; . = not tested or not shown. Compounds with a hit are over-represented: about 3.1% of the library has one in this group of screens.
SMILES,RAM network inh,Yeast lifespan up,BB579 growth dn,Ins promoter up,INS promoter inh,RAM 5-FOA
COc1ccc(Cc2nc(C(=O)Nc3ccc(F)cc3)cs2)cc1,16*,-8,-30,-0.55,57,3
CCSC1=N/C(=C/c2ccsc2)C(=O)N1c1ccccc1,12*,0,-29,-0.05,27,3
CCOC(=O)c1cnc(-c2ccccc2)nc1Oc1ccc(Cl)cc1,14*,36,-49,.,-50,1
COc1c(O)ccc(/C=N/NC(=O)c2ccc3c(c2)OCCO3)c1[N+](=O)[O-],.,.,.,-0.05,.,.
CCCSc1nc(NCc2ccco2)c2c3c(sc2n1)COC(C)(C)C3,13*,-22,-31,0.76,-3,7
Cc1cc(=O)oc2cc(OCC(=O)OCC(=O)Nc3c(C)n(C)n(-c4ccccc4)c3=O)ccc12,2,.,.,-0.12,0,.
Cc1cccc(C(=O)Nc2cccc(OC(=O)c3cccc(C)c3)c2)c1,14*,-12,-22,0.43,13,5
O=C(c1cccs1)n1nc(-c2ccc(Cl)cc2)nc1NCc1ccco1,13*,-3,-37,0.57,-31,3
CCOc1ccccc1NC(=O)C(OC(=O)c1ccccc1)c1ccccc1 (configuration not stated),6,0,-31,0.21,.,.
Cc1cc(OCc2nc(-c3ccncc3)no2)cc(C)c1Cl,3,.,.,-0.38,19,.
CCCc1nn(C)c(C(=O)Nc2ccc(C)c(C)c2)c1Cl,22*,-4,-8,-0.11,-9,2
CCCCn1c(SCC(=O)Nc2ccccc2C(F)(F)F)nc2ccsc2c1=O,11*,-2,-11,-0.7,5,3
CCOC(=O)c1cccc(NC(=O)CSc2nnc(COc3ccccc3C)o2)c1,12*,-3,6,.,.,1
CCC(CC)COC(=O)C(C#N)c1nc2ccccc2nc1N1CCOCC1 (configuration not stated),16*,-2,-14,-0.57,.,4
COc1ccc(O[C@H]2C=C[C@@H](c3ccccc3)O[C@@H]2CO/N=C(\C)CCC(=O)OC[C@H]2O[C@H](c3ccccc3)C=C[C@@H]2Oc2ccc(OC)cc2)cc1,25*,3,-52,-0.47,-24,6
CCOC(=O)c1c(C)[nH]c(C(=O)C(C)Sc2ccc(Cl)cc2)c1C (configuration not stated),12*,-17,-69,0.06,-39,3
Cc1cc2nc[nH]c2cc1[N+](=O)[O-],1,.,.,0.36,41,.
Cc1sc(-n2c(C)cc(C=O)c2C)c(C(=O)O)c1C,1,3,-43,-1.1,3,.
COc1ccc(CN(CC2CCC(C(=O)O)CC2)C(=S)Nc2ccc(C)c(Cl)c2)cc1 (configuration not stated),2,.,.,-1.1,.,.
CSCSC1=C(C#N)C(c2ccc(Cl)cc2)C(C(C)=O)=C(C)N1 (configuration not stated),15*,-16,-30,-0.66,-12,4
COc1ccc(CC(=O)OCc2cc3ccccc3[nH]c2=O)cc1,4,1,-56,.,.,.
Cc1nn(Cc2ccccc2)c(Cl)c1C(=O)OCc1nnc(-c2ccccc2)o1,16*,3,-67,-0.23,.,2
CCC(=O)N(C)/C=C1\Sc2ccccc2C1=O,-1,-32,-21,0.18,-29,.
Cc1ccc(-c2noc(CCC(=O)N3CCN(c4cccc(C(F)(F)F)c4)CC3)n2)cc1,12*,-7,-48,-0.2,-19,1
CCc1cc2c(Sc3nc4ccccc4s3)ncnc2s1,13*,-15,2,-1.9,.,2
SMILES,RAM network inh,Yeast lifespan up,BB579 growth dn,Ins promoter up,INS promoter inh,RAM 5-FOA
COc1ccc(OCCNC(=O)c2cccc(Oc3ccc(C(F)(F)F)cc3[N+](=O)[O-])c2)cc1,14*,4,-12,-0.54,-10,2
C=C(C)CNC(=S)Nc1nc2c(cc1C(=O)OCC)CCCC2,12*,6,-47,-0.19,-41,3
CSc1ncc(CN2CCN(C(C)C)C(CCO)C2)cn1 (configuration not stated),0,.,.,0.8,.,.
O=C(c1ccc(S(=O)(=O)NCC2CCCO2)cc1)N1CCN(c2cccc(Cl)c2)CC1 (configuration not stated),0,.,.,-1.4,.,.
O=C(COC(=O)CC(c1ccccc1)c1ccccc1)Nc1ccc(F)c(F)c1,12*,.,.,-0.3,18,2
CC(C)NC(=S)Nc1c(N)[nH]c(=O)[nH]c1=O,.,.,.,0.18,.,.
CCN=C(NC#N)SCc1c(F)cccc1Cl,3,0,-39,0.27,-167,.
Cc1ccc(C(=O)n2nc(-c3ccccc3)nc2NCc2ccco2)cc1,13*,-11,-17,0.35,21,3
CS(=O)(=O)N(CC(=O)N1CCCCC1)c1ccc2c(c1)OCO2,3,-24,-27,1,-14,.
C/C=C/c1ccc(OCC(=O)OCc2csc(Nc3ccc(C)cc3)n2)c(OC)c1,12*,-2,-9,0.15,48,4
COc1ccc(NCc2nnc(SCc3ccc(Cl)cc3)n2-c2ccccc2)cc1,3,21,-37,0.53,-38,.
O=C(O)c1cccc(S(=O)(=O)Nc2cc(Cl)ccc2Cl)c1,.,.,.,0.81,.,.
CC(C)=C1SC(N2CCN(c3ccc(C)cc3)CC2)=NC1=O,2,.,-34,0.09,31,.
CC(C)Cn1c(N)c(C(=O)COC(=O)C2CC(=O)N(Cc3ccccc3Cl)C2)c(=O)n(C)c1=O (configuration not stated),0,.,.,-1.1,-6,.
O=C(COC(=O)c1ccccc1C(=O)c1ccccc1)Nc1ccc(SC(F)F)cc1,13*,4,-26,.,19,3
COCCCn1c(=O)/c(=C\c2ccccc2OC(F)F)s/c1=C(/C#N)C(=O)NCCOC,.,.,.,-0.56,.,.
Nc1c(-c2ccccc2)nc(Cl)nc1-c1ccccc1,2,-5,-16,1.4,.,.
O=c1oc2ccccc2n1CCCCCn1c(=O)oc2ccccc21,1,-12,-9,0.08,.,.
COCCNC(=O)C(c1ccc(F)cc1)N(C(=O)CCC(=O)Nc1nccs1)c1ccc(C)cc1 (configuration not stated),12*,.,.,0.06,.,2
O=Nc1ccc(NOC(=O)c2ccccc2)cc1,2,-4,5,0.32,40,.
CCN=C1S/C(=C\c2cc(OCC)c(O)cc2Br)C(=O)N1CC,12*,2,-43,-2.9,50,3
O=C(COC(=O)c1ccccc1Nc1ccc(SC(F)F)cc1)NC1CC1,12*,-1,-2,-0.22,-30,2
